{"source": "ChEMBL document CHEMBL1156469", "about": "(2007)", "key": {"Osteoblast [1]": {"tested_on": "Osteoblast", "experiment": "Effect on procollagen 6 alpha 1 gene expression in rat primary osteoblast cells assessed as expression ratio of treated to untreated control by microarray analysis", "type": "functional", "method_in_brief": "(§1)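 Resveratrol-treated and vehicle-treated primary osteoblasts were profiled on a mouse osteogenesis-focused cDNA array (GEArray Q series) built to track gene expression during osteogenic differentiation. Each gene's signal in treated cells was expressed as a ratio to untreated control.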"}, "Osteoblast [2]": {"tested_on": "Osteoblast", "experiment": "Effect on procollagen 9 alpha 3 gene expression in rat primary osteoblast cells assessed as expression ratio of treated to untreated control by microarray analysis", "type": "functional", "method_in_brief": "as §1"}, "Osteoblast [3]": {"tested_on": "Osteoblast", "experiment": "Effect on fibroblast growth factor receptor 3 gene expression in rat primary osteoblast cells assessed as expression ratio of treated to untreated control by microarray analysis", "type": "functional"}, "Osteoblast [4]": {"tested_on": "Osteoblast", "experiment": "Increase in BMP2 levels in rat primary osteoblast cells at 1 uM after 48 hrs by ELISA", "type": "functional, cell-based", "method_in_brief": "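Culture medium collected after 48 h treatment at indicated concentrations; BMP-2 sandwich ELISA, 2 h room temperature incubation, HRP-streptavidin with TMB, absorbance at 450 nm; expressed as percent change versus untreated control.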"}, "[5]": {"molecular_target": "T1, Estrogen receptor (Mus musculus) (UniProt P19785)", "T1 sequence (whole entry)": "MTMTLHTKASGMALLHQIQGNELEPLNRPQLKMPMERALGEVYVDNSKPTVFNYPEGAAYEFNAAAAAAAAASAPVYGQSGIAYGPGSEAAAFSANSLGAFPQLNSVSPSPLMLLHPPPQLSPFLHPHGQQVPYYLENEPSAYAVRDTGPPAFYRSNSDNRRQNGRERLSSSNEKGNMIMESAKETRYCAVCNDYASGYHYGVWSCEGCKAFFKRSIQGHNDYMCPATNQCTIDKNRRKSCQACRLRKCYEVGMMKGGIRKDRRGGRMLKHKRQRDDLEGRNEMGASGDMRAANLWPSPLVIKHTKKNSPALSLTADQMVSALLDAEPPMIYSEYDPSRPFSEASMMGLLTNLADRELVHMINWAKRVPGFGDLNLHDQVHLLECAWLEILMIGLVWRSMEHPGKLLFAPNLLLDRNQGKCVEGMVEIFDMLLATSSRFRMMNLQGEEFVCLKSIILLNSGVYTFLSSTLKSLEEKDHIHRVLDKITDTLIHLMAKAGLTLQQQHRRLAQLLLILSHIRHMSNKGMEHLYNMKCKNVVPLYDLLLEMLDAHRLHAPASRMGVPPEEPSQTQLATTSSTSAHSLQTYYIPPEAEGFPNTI", "experiment": "Reversal of increase in DNA-binding activity of ERalpha in nuclear extracts of mouse MC3T3-E1 cells transfected with dominant-negative mutant Src expression vector by electrophoretic mobility shift assays", "type": "cell-based", "method_in_brief": "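Nuclear extracts of MC3T3-E1 cells. ER-binding probe [α-32P]dCTP end-labeled, 20-min binding at room temperature, 5-fold unlabeled competitor where used. Complexes resolved on 5% nondenaturing PAGE in Tris-borate-EDTA pH 8.3, then autoradiography.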"}, "MC3T3-E1 [6]": {"tested_on": "MC3T3-E1", "experiment": "Increase in BMP2 expression in mouse MC3T3-E1 cells expressing pBMP2delta1 mutant at 1 uM after 4 hrs by luciferase method relative to control", "type": "functional, cell-based", "method_in_brief": "(§2)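 MC3T3-E1 cells transfected with BMP-2 promoter–luciferase constructs (full promoter or deletions), treated with 1 μm or vehicle for 4 h; Dual-Luciferase assay; means ± S.D.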"}, "Osteoblast [7]": {"tested_on": "Osteoblast", "experiment": "Effect on fibronectin 1 gene expression in rat primary osteoblast cells assessed as expression ratio of treated to untreated control by microarray analysis", "type": "functional"}, "[8]": {"experiment": "Reversal of induction in BMP2 expression in mouse MC3T3-E1 cells transfected with dominant-negative mutant Src expression vector at 1 uM by Western blot", "type": "functional, cell-based", "method_in_brief": "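Src phosphorylation, ERα nuclear translocation and BMP-2 protein analysed by Western blot with ECL detection. Three independent experiments.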"}, "Osteoblast [9]": {"tested_on": "Osteoblast", "experiment": "Inhibition of etoposide-induced apoptosis in rat primary osteoblast cells after 24 hrs by flow cytometry", "type": "functional, cell-based", "method_in_brief": "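Cells washed in PBS, held 30 min in 0.5% Triton X-100/PBS/0.05% RNase A, then propidium iodide (50 μg/ml) added and kept on ice 15–30 min. Apoptosis is the hypodiploid fraction below the G0/G1 peak, by flow cytometry. Run in triplicate and repeated on three occasions.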"}, "Osteoblast [10]": {"tested_on": "Osteoblast", "experiment": "Effect on integrin beta 1 gene expression in rat primary osteoblast cells assessed as expression ratio of treated to untreated control by microarray analysis", "type": "functional", "method_in_brief": "as §1"}, "[11]": {"molecular_target": "RAC-alpha serine/threonine-protein kinase (Homo sapiens) (UniProt P31749)", "sequence (P31749 whole entry)": "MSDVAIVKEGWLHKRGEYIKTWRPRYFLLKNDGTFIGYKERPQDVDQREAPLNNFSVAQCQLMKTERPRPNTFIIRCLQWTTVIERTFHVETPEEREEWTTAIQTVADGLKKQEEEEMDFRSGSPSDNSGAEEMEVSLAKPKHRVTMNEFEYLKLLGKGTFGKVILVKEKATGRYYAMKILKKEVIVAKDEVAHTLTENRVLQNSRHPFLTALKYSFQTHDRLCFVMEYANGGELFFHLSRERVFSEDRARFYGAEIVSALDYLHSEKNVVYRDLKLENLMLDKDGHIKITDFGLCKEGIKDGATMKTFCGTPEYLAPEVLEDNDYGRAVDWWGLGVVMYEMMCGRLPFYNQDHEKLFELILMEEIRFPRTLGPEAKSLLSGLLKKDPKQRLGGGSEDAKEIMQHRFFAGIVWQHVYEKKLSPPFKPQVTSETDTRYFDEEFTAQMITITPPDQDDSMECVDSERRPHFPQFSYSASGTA", "experiment": "Inhibition of IGF-induced Akt phosphorylation in human MDA-MB-231 cells by Western blot", "type": "cell-based", "method_in_brief": "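MDA-MB-231 cells, control or treated, stimulated with or without IGF; lysates analyzed by Western blot for Akt phosphorylation.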"}, "Osteoblast [12]": {"tested_on": "Osteoblast", "experiment": "Increase in osteopontin levels in rat primary osteoblast cells at 1 uM after 72 hrs by ELISA", "type": "functional, cell-based", "method_in_brief": "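Cells treated with 1 μm for 72 h; osteocalcin or osteopontin in culture medium by sandwich ELISA, HRP-streptavidin/TMB, 450 nm; percent change versus untreated control.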"}, "[13]": {"molecular_target": "RAC-alpha serine/threonine-protein kinase (Homo sapiens) (UniProt P31749)", "experiment": "Enhancement of Akt inactivation in human MDA-MB-231 cells transfected with dominant negative Akt mutant", "type": "cell-based", "method_in_brief": "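MDA-MB-231 cells transfected with vector, constitutively active Akt or dominant negative Akt, treated ± compound; analyzed by Western blotting and BMP-2 promoter luciferase activity.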"}, "Osteoblast [14]": {"tested_on": "Osteoblast", "experiment": "Effect on histone H1 gene expression in rat primary osteoblast cells assessed as expression ratio of treated to untreated control by microarray analysis", "type": "functional", "method_in_brief": "as §1"}, "[15]": {"molecular_target": "Forkhead box protein O3 (Homo sapiens) (UniProt O43524)", "sequence (O43524 whole entry)": "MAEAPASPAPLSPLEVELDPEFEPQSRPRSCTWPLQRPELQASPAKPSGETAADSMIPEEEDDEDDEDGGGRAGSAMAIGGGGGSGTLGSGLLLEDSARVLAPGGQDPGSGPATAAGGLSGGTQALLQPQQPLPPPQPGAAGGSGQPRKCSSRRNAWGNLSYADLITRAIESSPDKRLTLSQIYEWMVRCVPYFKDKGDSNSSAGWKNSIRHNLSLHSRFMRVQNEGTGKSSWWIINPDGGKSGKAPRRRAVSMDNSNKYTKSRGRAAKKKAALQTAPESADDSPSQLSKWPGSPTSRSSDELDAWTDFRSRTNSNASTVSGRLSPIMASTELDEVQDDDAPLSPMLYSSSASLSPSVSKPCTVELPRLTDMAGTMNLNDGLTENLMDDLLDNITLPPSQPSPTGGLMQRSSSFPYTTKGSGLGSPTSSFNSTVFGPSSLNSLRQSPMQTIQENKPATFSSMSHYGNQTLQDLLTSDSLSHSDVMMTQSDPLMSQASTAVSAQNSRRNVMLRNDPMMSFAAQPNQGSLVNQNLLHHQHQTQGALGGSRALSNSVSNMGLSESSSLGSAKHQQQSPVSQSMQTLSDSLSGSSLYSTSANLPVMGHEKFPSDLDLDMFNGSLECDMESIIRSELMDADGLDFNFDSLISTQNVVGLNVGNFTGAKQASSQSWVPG", "experiment": "Reversal of induction of FOXO3a activity in human MDA-MB-231 cells transfected with FOXO3a-specific small interfering RNA", "type": "cell-based"}, "MC3T3-E1 [16]": {"tested_on": "MC3T3-E1", "experiment": "Increase in BMP2 expression in mouse MC3T3-E1 cells expressing pBMP2 mutant at 1 uM after 4 hrs by luciferase method relative to control", "type": "functional, cell-based", "method_in_brief": "as §2"}, "Osteoblast [17]": {"tested_on": "Osteoblast", "experiment": "Inhibition of antiapoptotic activity in rat primary osteoblast cells at 1 uM after 48 hrs in presence of noggin", "type": "functional, cell-based"}, "MC3T3-E1 [18]": {"tested_on": "MC3T3-E1", "experiment": "Reversal of increase in ER.DNA complex in mouse MC3T3-E1 cells transfected with dominant-negative mutant Src expression vector at 1 uM by RT-PCR", "type": "functional, cell-based", "method_in_brief": "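BMP-2 promoter quantified by real-time PCR (45 cycles, 61 °C anneal), reported as IP-to-input Ct ratio. DN-Src by 3 μg vector, PP2 at 10 μM; ICI182780 and tamoxifen at indicated concentrations.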"}, "[19]": {"molecular_target": "Alkaline phosphatase (Rattus norvegicus) (UniProt Q9JKS8)", "sequence (Q9JKS8 as listed by the source)": "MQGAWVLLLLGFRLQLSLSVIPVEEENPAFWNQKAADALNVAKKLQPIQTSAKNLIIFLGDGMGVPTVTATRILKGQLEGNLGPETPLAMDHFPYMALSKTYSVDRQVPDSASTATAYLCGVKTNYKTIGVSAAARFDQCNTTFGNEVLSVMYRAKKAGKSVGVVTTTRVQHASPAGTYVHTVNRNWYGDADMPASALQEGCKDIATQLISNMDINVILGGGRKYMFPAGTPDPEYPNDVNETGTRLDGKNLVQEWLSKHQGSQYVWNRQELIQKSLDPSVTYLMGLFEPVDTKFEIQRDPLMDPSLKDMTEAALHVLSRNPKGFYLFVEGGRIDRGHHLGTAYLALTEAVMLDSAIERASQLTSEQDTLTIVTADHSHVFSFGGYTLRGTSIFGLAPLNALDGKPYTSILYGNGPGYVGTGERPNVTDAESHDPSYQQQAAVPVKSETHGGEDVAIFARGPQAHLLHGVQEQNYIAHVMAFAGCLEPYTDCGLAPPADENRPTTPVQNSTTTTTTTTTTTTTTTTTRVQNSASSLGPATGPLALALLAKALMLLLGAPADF", "experiment": "Inhibition of induction of ALP activity in rat primary osteoblast cells at 1 uM after 48 hrs in presence of noggin", "type": "cell-based"}, "Osteoblast [20]": {"tested_on": "Osteoblast", "experiment": "Effect on procollagen 9 alpha 1 gene expression in rat primary osteoblast cells assessed as expression ratio of treated to untreated control by microarray analysis", "type": "functional", "method_in_brief": "as §1"}, "Osteoblast [21]": {"tested_on": "Osteoblast", "experiment": "Effect on integrin alpha 2b gene expression in rat primary osteoblast cells assessed as expression ratio of treated to untreated control by microarray analysis", "type": "functional", "method_in_brief": "as §1"}, "[22]": {"molecular_target": "T1, Estrogen receptor (Mus musculus)", "experiment": "Increase in DNA-binding activity of ERalpha in nuclear extracts of mouse MC3T3-E1 cells by electrophoretic mobility shift assays", "type": "cell-based", "method_in_brief": "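MC3T3-E1 nuclear extracts incubated with 32P end-labeled ERα probe for 20 min at room temperature in 20 μl; 5-fold unlabeled competitor for specificity; 5% nondenaturing PAGE in Tris-borate-EDTA pH 8.3, autoradiography at –70 °C.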"}}, "note": "Activity calls are given as the source filed them. No cut-off for these calls is given here."}
{"smiles": "Oc1ccc(/C=C/c2cc(O)cc(O)c2)cc1", "note": "[RESVERATROL]", "values": [{"measurement": "Ratio", "setting": "Osteoblast [1]", "result": 2.35}, {"measurement": "Ratio", "setting": "Osteoblast [2]", "result": 6.67}, {"measurement": "Ratio", "setting": "Osteoblast [3]", "result": 0.9}, {"measurement": "Activity", "setting": "Osteoblast [4]", "result": "Dose-dependent effect"}, {"measurement": "Activity", "setting": "[5]", "result": "Active"}, {"measurement": "Activity", "setting": "MC3T3-E1 [6]", "result": "Active"}, {"measurement": "Ratio", "setting": "Osteoblast [7]", "result": 8.76}, {"measurement": "Activity", "setting": "[8]", "result": "Active"}, {"measurement": "Activity", "setting": "Osteoblast [9]", "result": "Active"}, {"measurement": "Ratio", "setting": "Osteoblast [10]", "result": 2.97}, {"measurement": "Activity", "setting": "[11]", "result": "Active"}, {"measurement": "Activity", "setting": "Osteoblast [12]", "result": "Active"}, {"measurement": "Activity", "setting": "[13]", "result": "Active"}, {"measurement": "Ratio", "setting": "Osteoblast [14]", "result": 0.44}, {"measurement": "Activity", "setting": "[15]", "result": "Active"}, {"measurement": "Activity", "setting": "MC3T3-E1 [16]", "result": "Active"}, {"measurement": "Activity", "setting": "Osteoblast [17]", "result": "Active"}, {"measurement": "Activity", "setting": "MC3T3-E1 [18]", "result": "Active"}, {"measurement": "Activity", "setting": "[19]", "result": "Active"}, {"measurement": "Ratio", "setting": "Osteoblast [20]", "result": 3.99}, {"measurement": "Ratio", "setting": "Osteoblast [21]", "result": 0.57}, {"measurement": "Activity", "setting": "[22]", "result": "Active"}]}
